# Source: PubChem
# An excerpt weighted towards active compounds, which were near 5.8% of everything screened.
# IDH1 mut inh: IDH1 R132H (human) inhibition | inhibition, % at 10 µM | 0.18% of 70,000 active | IDH1 R132H reductase, diaphorase/resazurin fluorescence, 60 min | O75874; in the data active means inhibition above about 34%;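 further: 0% = DMSO and 100% = no enzyme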
# Tcruzi prolif: T. cruzi proliferation inhibition; T. cruzi beta-gal in NIH3T3, GalScreen luminescence, 90 h; inhibition, % at 8.34 µM; 5.9% of 77,000 active; AID 624255;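 active means mean inhibition above about 93%, with at least 55% of replicates each passing it, limit read from the data, passing the limit was not always enough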
# Pf Dd2 inh: inhibitors of Plasmodium falciparum Dd2 growth; P. falciparum Dd2 growth, SYBR Green, 72 h; active compounds read low; activity change, % at 10 µM; 2.3% of 94,000 active; AID 1159554; in the data active means activity change below about -80%
# KDM4C inh: KDM4C (human) demethylase inhibition. GST-KDM4C 2-372, H3K9me3 peptide, LANCE TR-FRET. inhibition, % at 12.5 µM. 0.15% of 96,000 active. AID 720574;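 active means mean replicate inhibition above about 25%, with at least 55% of replicates also reaching it, limit read from the data, passing the limit was not always enough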
# Target sequence (Q9H3R0 2-372 limits assumed): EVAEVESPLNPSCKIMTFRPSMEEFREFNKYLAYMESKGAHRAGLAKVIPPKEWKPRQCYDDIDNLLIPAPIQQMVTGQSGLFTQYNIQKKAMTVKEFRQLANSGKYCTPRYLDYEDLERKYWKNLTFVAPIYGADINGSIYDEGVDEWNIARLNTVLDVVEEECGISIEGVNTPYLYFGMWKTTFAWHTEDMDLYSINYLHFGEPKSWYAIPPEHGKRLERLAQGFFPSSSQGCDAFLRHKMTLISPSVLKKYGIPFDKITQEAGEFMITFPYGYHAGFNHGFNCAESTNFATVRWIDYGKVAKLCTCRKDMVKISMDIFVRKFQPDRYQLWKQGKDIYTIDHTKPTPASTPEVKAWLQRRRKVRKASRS
#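 Material: N-terminal GST-fused human GASC-1 (KDM4C) fragment, residues 2-372. Input: 10 nM enzyme. Incubation: enzyme reaction 30 min, then detection 60 min, both room temperature. Doses: one test concentration per compound. Read-out basis: inhibition from TR-FRET ratio decrease. Detection: LANCE TR-FRET, excitation 340 nm, emissions 618 and 671 nm.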
# The depositor's hits bear a star; . = no result shown.
SMILES,IDH1 mut inh,Tcruzi prolif,Pf Dd2 inh,KDM4C inh
COc1ccc(Cl)cc1NC(=O)CN1C(=O)c2ccccc2S1(=O)=O,-0.2,.,.,.
COc1ccc2c3c(n(C)c2c1)[C@@H](CO)N(Cc1ccccc1)CC31CN(S(=O)(=O)c2ccc(C)cc2)C1,.,.,-30.8,.
C[C@@H]1CN([C@H](C)CO)C(=O)c2c(c3ccccc3n2C)-c2ccccc2CO[C@H]1CN(C)C(=O)[C@H](C)c1ccccc1,.,.,-84.0*,-1.1
Nc1cc(=O)[nH]c(S/C=C/c2ccccc2)n1,0.1,.,.,.
COc1ccc(S(=O)(=O)Nc2ccc3c(c2)CC(=O)N([C@H](C)CO)C[C@H](C)[C@H](CN(C)S(=O)(=O)c2ccc(C)cc2)O3)cc1,7.7,17.5,-86.3*,3.4
Cc1ccc(OCC(=O)Nc2ncccc2C)cc1,0.0,.,.,.
CS(=O)(=O)N(CC(=O)Nc1ccc(F)c(F)c1)c1ccc(Cl)c(C(F)(F)F)c1,0.2,.,.,.
CN(C)C(=O)c1cccc(-c2ccc([C@@H]3[C@@H](C#N)N(C(=O)C4CCC4)[C@@H]3CO)cc2)c1,.,89.1,30.8,-3.0
COc1ccc(N2C(=O)N(c3ccc(F)cc3)C(=O)C2CC(=O)Nc2ccc(F)cc2)cc1 (stereo not given),0.2,.,.,.
C[C@@H]1CN([C@@H](C)CO)C(=O)Cc2cc(NC(=O)Cc3cn(C)c4ccccc34)ccc2O[C@H]1CN(C)Cc1ccc(Cl)c(Cl)c1,-0.2,94.6,-81.7*,-2.0
O=C(Nc1ccccc1)N1CCCCN2[C@@H](CO)[C@H](c3ccc(C#Cc4cccnc4)cc3)[C@@H]2C1,.,5.0,-83.5*,-0.6
O=C(OCc1cccc(C(=O)c2ccccc2)c1)c1ccc(NC(=O)c2ccco2)cc1,0.4,.,.,.
CS(=O)(=O)N1N=C(c2cccc(NS(=O)(=O)c3ccccc3)c2)CC1c1ccco1 (stereo not given),-0.6,.,.,.
CC(C)(O)C#Cc1cccc(-c2nc(C(=O)N[C@@H]3CCN(Cc4ccccc4)C3)cc3c2[C@H](CCO)N(S(=O)C(C)(C)C)C3)c1 (stereo not given in full),.,.,-82.3*,-3.9
COc1ccc(Cl)cc1NC(=O)CSc1n[nH]c(-c2ccccc2)n1,0.0,.,.,.
C[C@@H]1CCCCO[C@H](CN(C)Cc2ccc(C(=O)Nc3ccccc3N)cc2)[C@@H](C)CN([C@H](C)CO)C(=O)c2cc(NS(=O)(=O)c3cccs3)ccc2O1,0.3,52.7,-87.2*,-0.7
COc1ccc2c3c([nH]c2c1)[C@H](CO)N(C(=O)Nc1ccc(F)cc1)CC31CCN(C(=O)Nc2ccc3c(c2)OCO3)CC1,.,.,-85.6*,-0.1
C(=C\c1nn2c(Cn3cnc4ccccc43)nnc2s1)/c1ccccc1,0.1,.,.,.
Cc1noc(C)c1S(=O)(=O)Nc1ccc2c(c1)CC(=O)N([C@H](C)CO)C[C@@H](C)[C@@H](CN(C)Cc1ccc(C(=O)Nc3ccccc3N)cc1)O2,7.9,.,-88.5*,-2.2
COc1ccc2c3c(n(C)c2c1)[C@H](CO)N(C(=O)C1CC1)CC31CCN(C(=O)Nc2cccc(F)c2)CC1,.,.,-81.9*,-0.1
CCS(=O)(=O)N1CCC2(CC1)CN(C(=O)Nc1cccc(F)c1)[C@H](CO)c1c2c2ccc(OC)cc2n1C,.,.,-88.0*,-1.3
COc1ccccc1S(=O)(=O)N1CC[C@@H]2[C@@H](CO)N(C)c3ccc(-c4ccc(C#N)cc4)cc3[C@@H]21,.,23.0,-19.3,-8.5
C[C@H]1CN([C@@H](C)CO)S(=O)(=O)c2ccc(C#Cc3ccccc3)cc2O[C@H]1CN(C)C(=O)Nc1ccccc1,0.4,3.0,-35.1,-0.5
COCCNC(=O)C[C@@H]1C[C@H]2c3cc(N(C)C)ccc3O[C@H]2[C@H](CO)O1,-0.5,.,-16.4,38.8*
C[C@H](CO)N1C[C@H](C)[C@@H](CN(C)Cc2ccc(-c3ccccc3)cc2)Oc2ccc(NC(=O)Nc3ccc4c(c3)OCO4)cc2CC1=O,0.3,56.2,-82.1*,0.2
C[C@@H]1CN([C@@H](C)CO)C(=O)Cc2cc(NC(=O)Nc3ccccc3)ccc2O[C@H]1CN(C)Cc1ccc(-c2ccccc2)cc1,-5.6,60.1,-88.0*,-1.3
Cc1noc(C)c1S(=O)(=O)Nc1ccc2c(c1)CC(=O)N([C@@H](C)CO)C[C@@H](C)[C@@H](CN(C)Cc1ccc(C(=O)Nc3ccccc3N)cc1)O2,.,.,-92.6*,0.7
C[C@H](CO)N1C[C@H](C)[C@@H](CN(C)C(=O)Nc2ccc3c(c2)OCO3)Oc2ccc(NC(=O)Nc3ccccc3)cc2CC1=O,0.3,-26.8,-83.3*,1.0
